EP2 mod: modulators of human EP2 prostaglandin E2 receptor; EP2-expressing cells, cAMP HTRF FRET, PGE2 co-stimulation; 260,000 tested, 0.83% active; P43116; induction, % at 25 µM;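 active = compounds whose cAMP rise, as percent of the full-agonist control response, exceeds 60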;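 note: rat C6 glioma line stably carrying human EP2 under a CMV promoter; the protocol text gives 20 µM as final concentration; 100% = response of wells given 1 µM PGE2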
Target sequence (P43116 whole entry, looked up): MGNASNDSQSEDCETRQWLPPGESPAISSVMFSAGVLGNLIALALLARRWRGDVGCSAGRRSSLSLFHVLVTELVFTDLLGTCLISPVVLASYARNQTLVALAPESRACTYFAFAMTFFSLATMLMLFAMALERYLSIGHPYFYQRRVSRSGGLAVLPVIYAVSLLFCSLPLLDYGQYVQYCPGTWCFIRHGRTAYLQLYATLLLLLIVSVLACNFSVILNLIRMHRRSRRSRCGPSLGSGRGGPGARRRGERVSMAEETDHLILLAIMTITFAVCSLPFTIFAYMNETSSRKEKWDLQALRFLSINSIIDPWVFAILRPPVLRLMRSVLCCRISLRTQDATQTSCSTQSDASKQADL
EP2 antag: EP2 receptor (human) inhibition | P43116 | C6 glioma cells expressing human EP2, cAMP TR-FRET; cells stimulated with saturating PGE2 | inhibition, % at 25 µM | 260,000 tested, 0.52% active;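 active = percent inhibition above 40 after rounding to a whole number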;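 note: rat C6 glioma host cells with rolipram phosphodiesterase inhibitor present; the protocol text gives 20 µM as final concentration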
PfG6PD inh: PfG6PD (Plasmodium falciparum) enzyme inhibition; PfGluPho enzyme, NADPH resazurin-diaphorase fluorescence; inhibition, % at 20 µM; 350,000 tested, 0.78% active; AID 504690;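 active = inhibition reaching at least a set limit at 20 µM in the primary screen, cut at about 59% in these data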;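 note: 0% = DMSO wells with substrate and 100% = DMSO wells lacking glucose-6-phosphate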
PHOSPHO1 block: blocks human PHOSPHO1 phosphatase activity. Q8TCT1. recombinant PHOSPHO1, absorbance phosphatase assay. inhibition, % at 13.3 µM. 290,000 tested, 1.1% active. AID 1565; in the data active = inhibition above about 60%
Target sequence (Q8TCT1 whole entry, looked up): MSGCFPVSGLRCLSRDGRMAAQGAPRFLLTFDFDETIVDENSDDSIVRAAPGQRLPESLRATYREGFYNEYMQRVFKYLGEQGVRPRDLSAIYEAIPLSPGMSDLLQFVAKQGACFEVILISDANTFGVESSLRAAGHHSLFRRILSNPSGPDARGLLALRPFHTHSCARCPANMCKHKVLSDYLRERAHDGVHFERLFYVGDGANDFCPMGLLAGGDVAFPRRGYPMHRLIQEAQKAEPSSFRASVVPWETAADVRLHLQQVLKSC
Tb hexokinase: blocks Trypanosoma brucei hexokinase 1 activity | recombinant TbHK1, G6PDH-coupled NADH A340 | inhibition, % at 10 µM | 220,000 tested, 0.11% active;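 active = inhibition of 50% or more in the single-dose primary screen; inactive = inhibition below 50%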
HKDC1 inhibitor: HKDC1 (human) hexokinase inhibition | 340,000 tested, 0.16% active | AID 493160 | recombinant HKDC1, G6PDH/diaphorase resazurin coupled fluorescence | inhibition, % at 20 µM;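 active = inhibition above about 35% when tested at 20 µM, limit read from the data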;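 note: plate controls were DMSO wells with enzyme for no effect and DMSO wells lacking enzyme for full effect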
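Assay system: in-house recombinant HK5 (HKDC1) enzyme. Input: HKDC1 at 5 µg/mL. Medium: Tris pH 8.0 buffer with MgCl2, Tween-20, BSA, BME. Dosing: single 20 µM dose. Schedule: 90 min reaction incubation at room temperature, dark. Signal: resazurin-to-resorufin fluorescence via G6PDH and diaphorase coupling, 525/613 nm. Controls: DMSO-enzyme wells negative, buffer-substituted wells positive.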
* marks the source's active call; other numbers are inactive results; · = no result shown; ! = not active in a repeat. Compounds with a hit are over-represented: about 2.5% of the library has one in this group of screens.

SMILES	EP2 mod	EP2 antag	PfG6PD inh	PHOSPHO1 block	Tb hexokinase	HKDC1 inhibitor
O=C(CSc1ccccn1)N1CCN(c2cccc(Cl)c2)CC1	-28.2	7.8	32.6	82.6*	-4.7	-2.2
Cc1ccc(-c2n[nH]c(=S)n2/N=C/C=C/c2ccccc2[N+](=O)[O-])cc1	-12.6	26.2	28.4	99.2*	-16.7	1.5
COc1cc2cc(C)c(SCCN(C)C)nc2cc1OC	-30.6	6.0	·	·	·	·
Oc1c(Cl)cc(-c2nc3cnccn3c2NCc2ccc3c(c2)OCO3)cc1Cl	-27.6	7.7	·	·	·	·
COCC(C)n1c(C)cc(C(=O)CSc2nnc(N)s2)c1C (stereo not drawn)	5.5	23.1	6.6	99.2*	-16.1	-3.2
O=C(CCc1ccccc1)NNC(=O)c1ccc(Cl)cc1	·	·	-10.1	-31.5	·	-4.2
CCc1nnc(NC(=O)C2CCN(c3nc4ccccc4n3C)CC2)s1	-0.4	7.8	·	·	·	·
Nn1c(SC/C=C/c2ccccc2)nnc1-c1ccccn1	-9.5	13.9	16.5	83.6*	-2.8	9.3
Cn1c(-c2ccccc2)cnc1SCC(=O)N1CCCc2ccccc21	-6.1	8.2	5.7	-23.9	25.1	-7.6
CC(NC(=O)/C(C#N)=C/c1ccc(Cl)c([N+](=O)[O-])c1)c1ccccc1 (stereo not drawn)	-15.1	68.7*	30.4	-4.0	-1.8	6.2
CCC(C)Sc1nc2c(c(=O)n(C)c(=O)n2C)n1Cc1ccc(Cl)cc1 (stereo not drawn)	70.3*	7.0	·	·	·	·
O=C(CCc1ccccc1)NNC(=S)NC(=O)c1ccc(Cl)cc1	-34.2	5.2	1.6	94.6*	10.8	-12.3
COc1ccc(OC)c(N)c1	-7.2	·	62.1*	-25.9	-1.5	16.7
CCN1CCc2nc(N)sc2C1	28.8	3.4	62.0*	-76.8	-2.8	-4.5
CCOc1ccc(N=c2scc(-c3ccccc3)n2CCO)cc1	3.5	·	2.9	97.6*	-7.1	-0.2
COc1ccc(N2CCC(CNS(=O)(=O)c3cccc(C(F)(F)F)c3)C2)cc1 (stereo not drawn)	-19.9	15.0	10.9	79.1*	6.3	-3.3
CN(C)c1ccc(NC(=O)CSc2nc(N)c(C(=O)Nc3ccc(N(C)C)cc3)s2)cc1	-43.2	41.2*	17.9	1.6	-21.1	2.8
Cc1cc(OCc2nc(N)nc(N)c2-c2ccc(Cl)c(Cl)c2)ccc1[N+](=O)[O-]	-34.9	68.2*	13.5	·	·	1.3
O=C(Nc1ccc(N2CCN(C(=O)c3ccc(Cl)cc3)CC2)cc1)c1ccc([N+](=O)[O-])o1	-49.6	120.6*	25.0	12.7	-5.4	0.2
c1ccc(-c2nc3ccccc3c3nc4ccccc4n23)cc1	64.3*	6.5	0.8	1.1	-0.2	-10.8
CCC(C)(C)n1nnnc1C(c1ccc(O)c(OC)c1)N1CCN(c2nc3ccccc3s2)CC1 (stereo not drawn)	10.8	8.4	20.1	67.5*	-10.0	1.3
N#C/C(=C/c1ccccc1)C(=O)NCc1ccccc1	-41.9	15.7	-1.5	64.3*	-2.9	18.0
COC(=O)c1sc2nc3c(c(-c4cccs4)c2c1N)CCCC3	64.2*	10.0	-13.4	-1.0	-1.5	3.4
O=C(c1cccnc1)C1CCN(C(=O)Cc2cccc(F)c2)CC1	-23.6	·	·	·	·	·
Fc1ccc(C(c2nnnn2C2CCCC2)N2CCOCC2)cc1 (stereo not drawn)	-41.0	6.4	·	·	·	·
SMILES	EP2 mod	EP2 antag	PfG6PD inh	PHOSPHO1 block	Tb hexokinase	HKDC1 inhibitor
Cc1nc2ccccc2n1CCc1nc2c3ccccc3nc(=S)n2[nH]1	5.7	5.3	18.8	85.7*	-16.0	4.4
S=C(Nc1cccc(Cl)c1)Nc1cccc2cnccc12	-3.8	14.4	95.4*	-16.0	-1.8	18.2
O=C(CN1C(=O)[C@@H]2CCCN2C(=O)c2ccccc21)NCc1cccc(F)c1	-2.5	11.3	·	·	·	·
CCOC(=O)n1c(=O)n(Cc2cccc(C)c2)c2ccccc21	64.5*	7.2	6.0	-7.6	-10.1	-6.8
O=C(CSc1nc(-c2ccccc2)nc2c1Cc1ccccc1O2)Nc1ccccc1	8.8	·	·	-0.1	8.2	·
Oc1ccc2ccccc2c1CNc1cnc2ccccc2c1	-32.6	9.0	32.3	106.3*	-11.9	11.7
CC(C)(CO)NC(=O)C1CC(c2ccc(Cl)c(Cl)c2)=NO1 (stereo not drawn)	-45.8	14.6	·	·	·	·
S=C(NCc1ccccc1)N1CCC(c2nc3ccccc3s2)CC1	-72.8	11.7	·	·	·	·
CCCCNS(=O)(=O)c1ccc2nc(SCC(=O)N3CC(C)OC(C)C3)[nH]c2c1 (stereo not drawn)	14.0	9.9	-7.2	75.3*	-3.4	-7.5
COc1ccc(OC)c2c1C(=O)c1ccccc1C2=O	19.3	4.5	22.3	95.1*	9.9	19.0
Cc1cc(C(C)(C)C)oc1C(=O)NCCCNC(=O)c1oc(C(C)(C)C)cc1C	60.6*!	7.2	2.0	1.7	-4.5	-6.2
CC(=O)c1csc(CS(=O)(=O)c2ccccn2)n1	19.1	10.9	-3.1	61.1*	-3.6	-0.3
CC1(C)Oc2ccc3ccc(=O)oc3c2-c2cnoc21	15.7	9.0	-6.8	94.6*	-4.9	-3.1
O=C(O)CCCN1C(=O)/C(=C/c2cn(-c3ccccc3)nc2-c2cccs2)SC1=S	53.1	0.2	-7.2	72.1*	37.6	18.7
COC(=O)Cn1cnc2sc(C)c(-c3ccc(F)cc3)c2c1=O	14.8	11.6	·	·	·	·
O=C(NC(=S)NNC(=O)c1cccs1)c1ccc(Br)o1	-1.5	23.5	-8.4	94.1*	-28.0	1.5
CCc1ccccc1NC(=O)CSc1nnc2c3ccccc3n(C)c2n1	-6.3	8.0	·	·	·	·
COC(=O)c1ccc(NC(=O)C2CCN(C(=O)c3cc(OC)c(OC)c(OC)c3)CC2)cc1	25.8	10.8	4.6	106.5*	-3.0	-0.9
O=C(Cc1cccs1)N=Nc1c(O)[nH]c2ccccc12	9.2	3.4	5.1	10.0	-34.1	-1.8
Nc1nc2c(Cl)c(Cl)ccc2s1	-83.9	60.5*	·	·	·	·
Cc1cc(C)c2[nH]c(=O)c(C(c3nnnn3Cc3ccccc3)N3CCOCC3)cc2c1 (stereo not drawn)	-40.6	21.6	·	·	·	·
COc1ccccc1-n1c(-c2ccc(NS(C)(=O)=O)cc2)n[nH]c1=S	-1.2	9.3	29.2	87.9*	-7.6	-2.9
Cc1cc(C(F)F)n2nc(C(=O)Nc3ccc(F)cc3C)nc2n1	-8.0	14.6	·	·	·	·
Cn1c(N2CCCC(C(=O)Nc3ccc(N4CCOCC4)cc3)C2)nc2ccccc21 (stereo not drawn)	-10.0	·	·	·	·	·
C=CCNC(=O)C(=O)NCc1cccs1	-15.7	4.8	·	·	·	·
SMILES	EP2 mod	EP2 antag	PfG6PD inh	PHOSPHO1 block	Tb hexokinase	HKDC1 inhibitor
Cc1ccc(Cc2c(-c3ccccc3)nc3ccc(Br)cn23)cc1	·	·	30.9	·	·	·
CCOc1cc(/C=C2\C(=O)NC(=O)N(c3ccc4c(c3)OCO4)C2=O)ccc1O	-87.0	12.3	·	·	·	·
Cc1c(-c2ccccc2)n[nH]c1C(=O)NC(C)c1ccc2c(c1)CCC2 (stereo not drawn)	-102.5	12.5	·	·	·	·
Cc1ccc2[nH]c(=O)c(CNC(C)C)cc2c1	-8.1	9.0	-11.7	62.1*	-12.0	-3.6
Cc1ccc(C2C3=C(CCCC3=O)Nc3[nH]c(=S)[nH]c(=O)c32)cc1 (stereo not drawn)	26.1	3.1	48.4	102.5*	-5.1	-4.0
COc1ccc(NC(=O)COC(=O)C2CC(=O)N(c3ccc(OC)cc3)C2)cc1 (stereo not drawn)	-3.2	5.7	·	·	·	·
O=C(CCCn1c(=S)[nH]c2cc3c(cc2c1=O)OCO3)N1CCN(c2ccc(F)cc2)CC1	-46.8	10.0	12.7	68.7*	-8.7	-1.9
